Measured values: ChEMBL document CHEMBL1132586, “New water-soluble duocarmycin derivatives: synthesis and antitumor activity of A-ring pyrrole compounds bearing beta-heteroarylacryloyl groups” (J Med Chem, 1999)
One block for each compound: values may come before it.

What was measured:
HeLa [1] = assay: Compound was tested in vitro for anticellular activity against HeLa S3 cell growth at 1-hour exposure.; assay type: functional, cell-based; settings: Homo sapiens
HeLa [2] = assay: Compound was tested in vitro for anticellular activity against HeLa S3 cell growth at 72-hour exposure.; assay type: functional, cell-based; settings: Homo sapiens
Mus musculus [3] = organism: Mus musculus; assay: Compound was tested for hematotoxicity and the number of peripheral platelets of normal mice on day 7 (percent of control) was determined, expressed as percent of control; assay type: functional
In short: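 Normal male ddY mice (mean weight 20 ± 1 g) given a single iv tail-vein injection of drug dissolved in saline; 7 days later orbital-vein blood drawn and platelets counted on a microcell counter; value is treated count as percent of control.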

Mus musculus [4] = organism: Mus musculus; assay: Compound was tested for hematotoxicity and the number of white blood cells of tumor bearing mice on day 4(percent of control) was determined, expressed as percent of control; assay type: functional
In short: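 Sarcoma 180-bearing mice dosed iv starting 1 day after sc tumour inoculation; 4 days later orbital-vein blood drawn and white blood cells counted on a microcell counter; value is treated count as percent of control.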

CCRF S-180 [5] = assay: Compound was tested in vivo for antitumor activity against murine sarcoma 180 in mice at 0.25 mg/kg dosage and efficacy is expressed as T/C (mice were implanted subcutaneously with tumor cells and the drug was dosed intravenously); assay type: functional, Mus musculus; settings: route intravenous
In short: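 Sarcoma 180 cells passaged in adult male ddY mice and inoculated sc at the axillary region, 5 mice/group; iv dosing began 1 day after inoculation. Tumour volume = length × width²/2. T/C is treated over control mean tumour volume; effective at ≤42%, Mann–Whitney U test (p < 0.05).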

[6] = Aqueous solubility of the compound; assay type: physicochemical; settings: water; read-out: S
CCRF S-180 [7] = assay: Compound was tested in vivo for antitumor activity against murine sarcoma 180 in mice at 4 mg/kg dosage and efficacy is expressed as T/C (mice were implanted subcutaneously with tumor cells and the drug was dosed intravenously); settings: route intravenous

SMILES: COC(=O)c1c(C)[nH]c2c1[C@@]13C[C@@H]1CN(C(=O)/C=C/c1cnc(OC)nc1)C3=CC2=O
IC50 (HeLa [1]): 2.5 nM
IC50 (HeLa [2]): 0.9 nM
Hematotoxicity (Mus musculus [3]): 28%
Hematotoxicity (Mus musculus [4]): 86%
T/C (CCRF S-180 [5]): 0.45

SMILES: COC(=O)c1c(C)[nH]c2c(OC(=O)N3CCN(C)CC3)cc3c(c12)[C@H](CBr)CN3C(=O)/C=C/c1ccc(OC)nc1.Cl
solubility [6]: > 20 mg/mL
IC50 (HeLa [1]): 900 nM
IC50 (HeLa [2]): 110 nM
Hematotoxicity (Mus musculus [3]): 38%
Hematotoxicity (Mus musculus [4]): 92%
T/C (CCRF S-180 [5]): 0.36

SMILES: COC(=O)c1c(C)[nH]c2c1[C@@]13C[C@@H]1CN(C(=O)/C=C/c1ccc(OC)nn1)C3=CC2=O
IC50 (HeLa [1]): 0.5 nM
IC50 (HeLa [2]): 0.28 nM

SMILES: COC(=O)c1c(C)[nH]c2c1[C@@]13C[C@@H]1CN(C(=O)/C=C/c1ccc(OC)nc1)C3=CC2=O
IC50 (HeLa [1]): 3.3 nM
IC50 (HeLa [2]): 0.42 nM
Hematotoxicity (Mus musculus [3]): 50%
Hematotoxicity (Mus musculus [4]): 84%
T/C (CCRF S-180 [7]): 0.6

SMILES: COC(=O)c1c(C)[nH]c2c1[C@@]13C[C@@H]1CN(C(=O)/C=C/c1ccc(OC)cc1)C3=CC2=O
Hematotoxicity (Mus musculus [3]): 50%
Hematotoxicity (Mus musculus [4]): 63%
T/C (CCRF S-180 [5]): 0.34

SMILES: COC(=O)c1c(C)[nH]c2c(OC(=O)N3CCN(C)CC3)cc3c(c12)[C@H](CBr)CN3C(=O)/C=C/c1ccc(OC)cn1.Cl
solubility [6]: > 20 mg/mL
IC50 (HeLa [1]): 1300 nM
IC50 (HeLa [2]): 150 nM
Hematotoxicity (Mus musculus [3]): 38%
Hematotoxicity (Mus musculus [4]): 105%
T/C (CCRF S-180 [5]): 0.5

IC50 (HeLa [1]): 9.7 nM
IC50 (HeLa [2]): 2.9 nM
SMILES: COC(=O)c1c(C)[nH]c2c1[C@@]13C[C@@H]1CN(C(=O)/C=C/c1ccc(OC)cn1)C3=CC2=O

SMILES: COC(=O)c1c(C)[nH]c2c(OC(=O)N3CCN(C)CC3)cc3c(c12)[C@H](CBr)CN3C(=O)/C=C/c1ccc(OC)nn1.Cl
solubility [6]: > 20 mg/mL
IC50 (HeLa [1]): 1100 nM
IC50 (HeLa [2]): 90 nM
Hematotoxicity (Mus musculus [3]): 51%
Hematotoxicity (Mus musculus [4]): 115%
T/C (CCRF S-180 [5]): 0.31

SMILES: COC(=O)c1c(C)[nH]c2c(OC(=O)N3CCN(C)CC3)cc3c(c12)[C@H](CBr)CN3C(=O)/C=C/c1cnc(OC)nc1.Cl
solubility [6]: > 20 mg/mL
IC50 (HeLa [1]): 1300 nM
IC50 (HeLa [2]): 170 nM
Hematotoxicity (Mus musculus [3]): 26%
Hematotoxicity (Mus musculus [4]): 69%
T/C (CCRF S-180 [5]): 0.26
